Values after ≈ are worked out from the molar mass of the structure shown.
What was measured:
[1] = pKa value was determined; assay type: physicochemical
DNA gyrase = DNA gyrase (Escherichia coli, UniProt P0AES4+P0AES6); assay: Inhibitory activity against Escherichia coli DNA gyrase; assay type: protein-complex assay
Staphylococcus aureus [2] = assay: Compound was evaluated for its minimum inhibitory concentration against Staphylococcus aureus; assay type: functional
Method in brief: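 MIC by 2-fold broth microdilution, read after 24-h incubation; S. aureus strain 011HT3, no particular resistance phenotype.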

Staphylococcus aureus [3] = assay: Compound was evaluated for its minimum inhibitory concentration against Staphylococcus aureus in presence of 10% serum; assay type: functional
Method in brief: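 MIC against S. aureus strain 011HT3 (no particular resistance phenotype) in medium containing serum proteins; 2-fold broth microdilution, read after 24-h incubation.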

Compound | pKa [1] | IC50 (DNA gyrase) [nM] | MIC (Staphylococcus aureus [2]) [µg/mL] | MIC (Staphylococcus aureus [3]) [µg/mL]
CO[C@@H]1[C@@H](OC(=O)c2ccc(C)[nH]2)[C@@H](O)[C@H](Oc2ccc3c(N4CC(C)NC(C)C4)cc(=O)oc3c2C)OC1(C)C (some centres not stated) | 8 | 281 | 2.5 (≈ 4.39 µM) | 2.5
CO[C@@H]1[C@@H](OC(=O)c2ccc(C)[nH]2)[C@@H](O)[C@H](Oc2ccc3c(N4CCC(N(C)C)CC4)cc(=O)oc3c2C)OC1(C)C | 9 | 480 | 2.5 (≈ 4.28 µM) | 2.5
CO[C@@H]1[C@@H](OC(=O)c2ccc(C)[nH]2)[C@@H](O)[C@H](Oc2ccc3c(N4CCNCC4)cc(=O)oc3c2C)OC1(C)C | 8.3 | 231 | 5 (≈ 9.23 µM) | 5
CO[C@@H]1[C@@H](OC(=O)c2ccc(C)[nH]2)[C@@H](O)[C@H](Oc2ccc3c(N4CCNC(C)C4)cc(=O)oc3c2C)OC1(C)C (some centres not stated) | 8.3 | 225 | 2.5 (≈ 4.5 µM) | 2.5
CO[C@@H]1[C@@H](OC(=O)c2ccc(C)[nH]2)[C@@H](O)[C@H](Oc2ccc3c(N(C)CCN(C)C)cc(=O)oc3c2C)OC1(C)C | 8.2 | 628 | 5 (≈ 8.97 µM) | 5
CO[C@@H]1[C@@H](OC(=O)c2ccc(C)[nH]2)[C@@H](O)[C@H](Oc2ccc3c(N4CC[N+](C)(C)CC4)cc(=O)oc3c2C)OC1(C)C | – | 245 | > 40 | > 40

Stronger by MIC (Staphylococcus aureus [2]), values ahead:

pKa [1] | IC50 (DNA gyrase) [nM] | MIC (Staphylococcus aureus [2]) [µg/mL] | MIC (Staphylococcus aureus [3]) [µg/mL] | Compound
7.3 | 540 | 0.15 (≈ 0.27 µM) | 0.3 | CO[C@@H]1[C@@H](OC(=O)c2ccc(C)[nH]2)[C@@H](O)[C@H](Oc2ccc3c(N4CCN(C)CC4)cc(=O)oc3c2C)OC1(C)C
3.6 | – | < 0.04 | 2.5 | CO[C@@H]1[C@@H](OC(N)=O)[C@@H](O)[C@H](Oc2ccc3c(O)c(NC(=O)c4ccc(O)c(CC=C(C)C)c4)c(=O)oc3c2C)OC1(C)C [NOVOBIOCIN]
7.4 | 847 | 1.2 (≈ 2.03 µM) | 20 | CO[C@@H]1[C@@H](OC(=O)c2ccc(C)[nH]2)[C@@H](O)[C@H](Oc2ccc3c(N4CCN(C)CC4)c(Cl)c(=O)oc3c2C)OC1(C)C
7.5 | 439 | 0.6 (≈ 1.05 µM) | 2.5 | CCN1CCN(c2cc(=O)oc3c(C)c(O[C@@H]4OC(C)(C)[C@H](OC)[C@@H](OC(=O)c5ccc(C)[nH]5)[C@H]4O)ccc23)CC1
5.5 | 1780 | 0.3 (≈ 0.485 µM) | 10 | CO[C@@H]1[C@@H](OC(=O)c2ccc(C)[nH]2)[C@@H](O)[C@H](Oc2ccc3c(N4CCN(c5ccccn5)CC4)cc(=O)oc3c2C)OC1(C)C
